Measured values published in article PMC8335715 (Medicinal Chemistry Research, 2021).

These compounds were tested against rat lens ALR2 (Rattus norvegicus, UniProt P07943) (assay: ALR2 enzyme inhibition assay). Settings: ratio IC50 ALR1 / IC50 ALR2; called SF in text.
Type: biochemical
How it was run: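 Rat lens enzyme (male Wistar) was partially purified: homogenised in cold water, spun at 10.000 g, fractionated with ammonium sulfate (40/50/75%). Substrate was D,L-glyceraldehyde in 0.067 M phosphate, pH 6.2, at 30 °C. Substrate started the reaction, and a substrate-free blank corrected NADPH oxidation. Test compound was in NaHCO3 or DMSO (1% final). IC50 came from least-squares fit of the linear semilog portion (25–75% inhibition), at least two experiments. The selectivity index was calculated against kidney-enzyme IC50.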

Selectivity index (ALR1/ALR2)	SMILES
< 1	COc1ccc2nc(/N=C3/NC(=O)C(=Cc4ccc(O)cc4)S3)sc2c1 [Compound 2, (Z)-5-(4-hydroxybenzylidene)-2-((6-methoxybenzo[d]thiazol-2-yl)imino)thiazolidin-4-one]
< 1	COc1ccc(/C=C2\SC(=Nc3nc4ccc(OC)cc4s3)NC2=O)cc1 [Compound 3, (Z)-2-((6-methoxybenzo[d]thiazol-2-yl)imino)-5-(4-methoxybenzylidene)thiazolidin-4-one]
< 1	COc1ccc2nc(/N=C3/NC(=O)C(=Cc4ccc(O)c(OC)c4)S3)sc2c1 [Compound 4, (Z)-5-(4-hydroxy-3-methoxybenzylidene)-2-((6-methoxybenzo[d]thiazol-2-yl)imino) thiazolidin-4-one]
